ChEMBL document CHEMBL1821693, “A novel 3-arylethynyl-substituted pyrido[2,3,-b]pyrazine derivatives and pharmacophore model as Wnt2/β-catenin pathway inhibitors in non-small-cell lung cancer cell lines” (Bioorg Med Chem, 2011)
pIC50: −log10 of the molar value. Calls of active or inactive are those of the source. The rule behind the calls is not given here.

What was measured:
[1] = test system: A549; test: Cytotoxicity against human A549 cells expressing Wnt2 after 24 to 72 hrs by MTS assay; format: functional, cell-based
Outline: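 Wnt2-overexpressing A549 cells (stable pUSEampWnt2, G418 selection) in RPMI-1640 with 10% FBS. Seeded at 8 × 10^3 cells/well and allowed ~24 h to attach. Exposed to a range of concentrations. Viability measured 24 h after treatment by MTS (30 min at 37 °C, A490); IC50 derived.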

[2] = test system: A549; test: Antiproliferative activity against human A549 cells expressing Wnt2 after 72 hrs by MTS assay; format: functional, cell-based; conditions: for pIC50: A549, 72 h
Outline: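 A549 cells stably transfected with pUSEampWnt2 (G418-selected), grown in RPMI-1640 with 10% FBS at 37 °C, 5% CO2. Seeded at 3 × 10^3 cells/well and allowed to attach ~24 h. Treated with a range of concentrations.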

[3] = test system: A549; test: Inhibition of total beta-catenin expression in human A549 whole cell extract at cytotoxicity IC50 by Western blot analysis; format: functional, cell-based
[4] = test system: A549; test: Inhibition of nucleus beta-catenin expression in human A549 cells at cytotoxicity IC50 by Western blot analysis; format: functional, cell-based
[5] = test system: A549; test: Inhibition of cytosolic beta-catenin expression in human A549 cells at cytotoxicity IC50 by Western blot analysis; format: functional, cell-based
[6] = Inhibition of Wnt2/beta-catenin signaling pathway in human A549 cells assessed as inhibition of Tcf/Lef transcriptional activity at cell proliferation IC50 after 24 hrs by dual luciferase reporter gene assay; format: cell-based; conditions: dose or concentration not given here
Outline: (§1)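 A549/Wnt2 cells co-transfected by lipofection with pSuper-Topflash (eight TCF sites driving firefly luciferase) or mutant pSuperFopflash, plus pRL-TK renilla for normalization. Compounds added at 37 °C for 24 h. Lysates read by dual-luciferase assay. Firefly/renilla ratio reported as mean ± SEM of triplicates, relative to non-treated cells.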

[7] = Inhibition of Wnt2/beta-catenin signaling pathway in human A549 cells assessed as inhibition of Tcf/Lef transcriptional activity after 24 hrs by dual luciferase reporter gene assay; format: cell-based; conditions: A549, 24 h; outline: as §1
[8] = test system: A549; test: Inhibition of cyclin D1 mRNA expression in human A549 cells expressing Wnt2 after 24 hrs by RT-PCR analysis; format: functional, cell-based
[9] = test system: A549; test: Ratio of IC50 for antiproliferative activity against human A549 cells to IC50 for cytotoxicity against human A549 cells; format: functional
Outline: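 Ratio of two MTS IC50s in A549/Wnt2 cells. Proliferation: 3 × 10^3 cells/well, read at 72 h. Cytotoxicity: 8 × 10^3 cells/well, read 24 h after treatment.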

SMILES	pIC50 [1]	inhibition [2]	pIC50 [2]	inhibition [3]	inhibition [4]	inhibition [5]	inhibition [6] [%]	pIC50 [7]	inhibition [8]	Ratio IC50 [9]
COc1ccc(C#Cc2nc3ncccc3nc2OCCN(C)C)c(C)c1	5.53	Dose-dependent effect	6.08	Active	Active	Active	30	–	–	–
CN(C)c1cccc(COc2nc3cccnc3nc2C#Cc2ccccc2)c1	5.76	–	–	Active	Active	Active	30	–	–	–
CN(C)CCOc1nc2ccccc2nc1C#Cc1ccccc1	–	–	–	–	–	–	–	6.12	–	–
Fc1cccc(C#Cc2nc3ncccc3nc2OCCN2CCCC2)c1	5.61	–	–	Active	Active	Active	30	–	–	–
COc1cccc(C#Cc2nc3ncccc3nc2Cl)c1	5.40	–	–	Active	Active	Active	50	–	–	–
C(#Cc1nc2ncccc2nc1OCCN1CCCC1)c1ccccc1	6.14	–	–	Active	Active	Active	30	–	–	–
COc1cccc(C#Cc2nc3ncccc3nc2OCCCN(C)C)c1	6.55	–	–	Active	Active	Active	30	–	–	–
COc1c(C[C@@H](C)OC(=O)Oc2ccc(O)cc2)c2c3c(C[C@@H](C)OC(=O)c4ccccc4)c(OC)c(=O)c4c(O)cc(OC)c(c5c(OC)cc(O)c(c1=O)c52)c43 [CALPHOSTIN C]	5.49	–	–	–	–	–	–	–	–	–
Cc1ccc(C#Cc2nc3ncccc3nc2OC(C)CN(C)C)cc1 (stereo unspecified)	5.72	–	–	Active	Active	Active	30	–	–	–
CN(C)CCOc1nc2cccnc2nc1C#Cc1cccc(F)c1	5.71	Dose-dependent effect	6.27	Active	Active	Active	30	–	Active	–
CC(C)N(CCOc1nc2cccnc2nc1C#Cc1cccc(F)c1)C(C)C	5.54	–	–	Active	Active	Active	50	–	Active	–
CN1CCCC(Oc2nc3cccnc3nc2C#Cc2ccccc2)C1 (stereo unspecified)	6.14	–	–	Active	Active	Active	30	–	–	–
C(#Cc1nc2ncccc2nc1OCCc1ccccn1)c1ccccc1	6.70	Dose-dependent effect	7.37	Active	Active	Active	50	6.92	Active	–
CCN(CC)CCOc1nc2cccnc2nc1C#Cc1ccc(OC)cc1	6.19	Dose-dependent effect	6.68	Active	Active	Active	50	–	Active	3.07
COc1cc(C#Cc2nc3ncccc3nc2OCCCN(C)C)cc(OC)c1	6.42	–	–	Active	Active	Active	30	–	–	–
